Published values pooled from the literature.
Each line is one published result; the experiments were not run side by side.
Observed: metabolic stability
Host: rat
Matrix: liver microsomes

| Compound | setting | half-life [min] |
| --- | --- | --- |
| N#Cc1ccc(C[C@H](Nc2nnc(-c3ccc(F)cc3)s2)C(=O)N2CCc3ccccc32)cc1 | 10 µM, pH 7.4 | 19.3 |
| NCc1ccc(-c2nn(Cc3ccccc3)c3ccccc23)o1 | – | 85 |
| N#Cc1ccc(C[C@H](Nc2c(Nc3ccc(Br)cc3)c(=O)c2=O)C(=O)N2CCc3ccccc32)cc1 | 10 µM, pH 7.4 | 38 |
| NCc1ccc(-c2nn(Cc3ccncc3)c3ccccc23)o1 | 1 µM, pH 7.4 | ~17 |
| N#Cc1ccc(C[C@H](NC(=O)c2cc3ccc(F)cc3[nH]2)C(=O)N2CCc3ccccc32)cc1 | 10 µM, pH 7.4 | 105 |
| COc1ncccc1Cn1nc(-c2ccc(CO)o2)c2ccccc21 | 1 µM, pH 7.4 | 6 |
| COc1cc(-c2cc(C(C)=O)n3ccccc23)c(OC)cc1Cn1ccnc1 | 1 µM, pH 7.4 | 94.3 |
| C=CCn1c(=O)c2cnc(Nc3ccc(N4CCN(C)CC4)cc3)nc2n1-c1ccc2c(n1)[C@@](O)(CC)CC2 | – | 79 |
| CCN(CC)Cc1ccc2cc(COC(=O)Nc3ccc(C(=O)NO)cc3)ccc2c1 | pH 7.4 | 92.9 |
| Cc1[nH]c(C)c(S(=O)(=O)Nc2ccc(C(F)(F)F)c(Cl)c2)c1C(=O)N1CCC(F)(F)C1 | – | 8 |
| COc1ccccc1Cn1nc(-c2ccc(CO)o2)c2ccccc21 | 1 µM, pH 7.4 | 2 |
| N#Cc1ccc(C[C@H](Nc2nnc(-c3cccc(F)c3)s2)C(=O)N2CCc3ccccc32)cc1 | 10 µM, pH 7.4 | 47 |
| O=C(Nc1ccc(OC(F)(F)Cl)cc1)c1cnc(N2CC[C@@H](O)C2)c(-c2ccn[nH]2)c1 | 1 µM, pH 7.4 | 179 |
